Results on 1 compound are retold here after ChEMBL document CHEMBL1914421, “Aminomethyltetrazoles as potential inhibitors of the γ-aminobutyric acid transporters mGAT1-mGAT4: synthesis and biological evaluation” (Bioorg Med Chem, 2011).

Experiment [1] has as its target T1, Sodium- and chloride-dependent GABA transporter 1 (Mus musculus, UniProt P31648). As to the kind of experiment: Inhibition of mouse GAT1-mediated [3H]GABA uptake expressed in human HEK cells. The class given is cell-based, HEK293. In short, it runs like this:
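Specific [3H]GABA uptake measured at murine GAT1. Inhibition reported as pIC50 ± SEM from three independent experiments, each run in triplicate. Where stated, some values are the mean of two independent experiments, or one experiment in triplicate.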

Experiment [2] is described as follows: Inhibition of mouse GAT4-mediated [3H]GABA uptake expressed in human HEK cells. The conditions noted are these: HEK293. The class given is cell-based. In short, it runs like this:
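Specific [3H]GABA uptake was measured at the murine transporter subtype, and results are given as pIC50 ± SEM from three independent experiments, each run in triplicate.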

Experiment [3] has as its target T1, Sodium- and chloride-dependent GABA transporter 1. As to the kind of experiment: Inhibition of mouse GAT1-mediated [3H]GABA uptake expressed in BHK cells. It counts as cell-based.
A further experiment concerns the target T2, GABA transporter 4 (Mus musculus, UniProt P31650).
T2 sequence (P31650 whole entry): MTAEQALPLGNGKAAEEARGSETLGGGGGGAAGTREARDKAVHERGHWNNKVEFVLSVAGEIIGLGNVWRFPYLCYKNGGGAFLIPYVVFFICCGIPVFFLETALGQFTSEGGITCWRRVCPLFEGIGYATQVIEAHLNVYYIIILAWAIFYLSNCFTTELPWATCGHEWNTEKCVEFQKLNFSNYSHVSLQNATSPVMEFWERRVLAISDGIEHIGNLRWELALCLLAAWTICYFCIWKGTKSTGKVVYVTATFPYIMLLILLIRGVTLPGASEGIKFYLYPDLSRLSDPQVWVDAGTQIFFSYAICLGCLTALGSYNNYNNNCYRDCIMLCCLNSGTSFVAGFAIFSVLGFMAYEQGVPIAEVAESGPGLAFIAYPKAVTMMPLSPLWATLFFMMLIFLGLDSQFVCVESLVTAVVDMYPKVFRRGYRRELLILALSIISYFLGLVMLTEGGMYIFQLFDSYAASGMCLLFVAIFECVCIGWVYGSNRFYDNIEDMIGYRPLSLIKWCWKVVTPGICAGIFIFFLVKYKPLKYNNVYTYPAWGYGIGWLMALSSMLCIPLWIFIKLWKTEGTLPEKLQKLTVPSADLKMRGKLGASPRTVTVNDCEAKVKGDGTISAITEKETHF
The experiment in a line: Inhibition of mouse GAT4-mediated [3H]GABA uptake expressed in BHK cells. The class given is cell-based.

Turning to `COc1ccccc1C1(O)CCN(CCCn2c3ccccc3c3ccccc32)CC1`, the IC50 in experiment [1] is 10.2 µM; in experiment [2], 16.6 µM; in experiment [3], 19.1 µM; against GABA transporter 4 it was 15.1 µM.

As a reminder, the IC50 is the midpoint of a concentration-inhibition curve.
